# Measured values of several laboratories.
# Lines come from different studies, so protocols differ.
# Target: Cytochrome P450 3A4 (CYP3A4, Homo sapiens, UniProt P08684)
SMILES,assay,system,setting,endpoint,result
CC(C)(C)OC(=O)N[C@H](CSCCC(=O)NCc1cccnc1)CC1CCCCC1,thermal stability,,,ΔTm,-2 °C
CCc1cc(/C(C)=N/OCc2ccc(C3CCCCC3)c(C(F)(F)F)c2)ccc1CN1CC(C(=O)O)C1,"enzyme activity, inhibitor","human, liver microsomes","200 µM, 20 min, testosterone probe",inhibition,72.7%
CC(C)(C)OC(=O)N[C@H](CSCCC(=O)NCc1cccnc1)Cc1c[nH]c2ccccc12,thermal stability,,,ΔTm,0.2 °C
O=C(N[C@H](Cc1c[nH]c2ccccc12)C(=O)Nc1ccncc1)c1ccc(-c2cc(F)ccc2F)cc1F,"enzyme activity, inhibitor","human, liver microsomes",1 µM,inhibition,74%
C=CC(=O)Nc1cc(Nc2nccc(Nc3cc(Cl)c(F)cc3C(C)(C)O)n2)c(OC)cc1N1CC[C@@H](N(C)C)C1,"enzyme activity, inhibitor","human, liver microsomes",10 µM,inhibition,24.3%
CCOC(=O)C1CCN(C(=O)c2ccc(N(CC)Cc3cnc4nc(N)nc(N)c4n3)cc2)CC1,"enzyme activity, inhibitor, luciferase",,10 µM,inhibition,-13.6%
COc1cc2c(c(OC)c1OC)-c1c(cc3c(c1OC)OCO3)[C@H](OC(=O)c1ccccc1)[C@@](C)(O)[C@@H](C)C2,"enzyme activity, inhibitor",,"15 min, pH 7.4",IC50,25 µM
COC(=O)C1CCN(C(=O)c2ccc(N(CCO)Cc3cnc4nc(N)nc(N)c4n3)cc2)CC1,"enzyme activity, inhibitor, luciferase",,10 µM,inhibition,-27.6%
NCCCCCC(=O)NCc1cccnc1,thermal stability,,,ΔTm,-0.2 °C
CCN(Cc1cnc2nc(N)nc(N)c2n1)c1ccc(C(=O)N2CCC(C(=O)OC)CC2)cc1,"enzyme activity, inhibitor, luciferase",,10 µM,inhibition,-13.9%
CC(=O)c1cccc(OCc2cc(C(=O)N(C)[C@@H](C)c3ccccn3)no2)c1,"enzyme activity, inhibitor","human, liver microsomes",,IC50,27 µM
CC1(C)CCC2(CC1)N[C@@H](C(=O)N[C@@H]1CC[C@@H](C(N)=O)OC1)[C@H](c1ccnc(Cl)c1F)[C@]21C(=O)Nc2cc(Cl)ccc21,"enzyme activity, inhibitor","human, liver microsomes","with preincubation, midazolam probe",kinact,0.00103 s⁻¹
COC(=O)C1CCN(C(=O)Cc2ccc(NCc3cnc4nc(N)nc(N)c4n3)cc2)CC1,"enzyme activity, inhibitor, luciferase",,10 µM,inhibition,-1.83%
